Source: PubChem BioAssay (several laboratories)
GLD-1 RNA inh: GLD-1-TGE RNA interaction inhibition (C. elegans); Q17339; purified GLD-1 + fluorescein TGE RNA, fluorescence polarization; inhibition, % at 5.96 µM; 0.44% of 320,000 active;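 active = percent inhibition above a per-plate cutoff, the plate mean of test compounds plus 3 SD, cut at about 30% in these data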;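 note: 0% = DMSO wells with GLD-1 and probe and 100% = wells lacking GLD-1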
EBV gp42 inh: blocks Epstein-Barr virus glycoprotein 42 binding. Q1HVG2. Fluorescence polarization binding assay, mP read-out. inhibition, % (tested at 21.74 µM). 0.42% of 220,000 active; in the data active = inhibition above about 50%
Target sequence (Q1HVG2 whole entry, looked up): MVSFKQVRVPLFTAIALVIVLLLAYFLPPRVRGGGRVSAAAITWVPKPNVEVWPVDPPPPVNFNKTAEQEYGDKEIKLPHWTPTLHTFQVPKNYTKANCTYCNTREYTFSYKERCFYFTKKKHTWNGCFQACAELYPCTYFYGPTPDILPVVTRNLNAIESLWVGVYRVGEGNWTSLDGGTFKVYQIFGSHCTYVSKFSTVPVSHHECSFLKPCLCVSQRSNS
MEX-5 binding: C. elegans MEX-5 TCR-2 RNA binding activity; Q9XUB2; MEX-5/FITC-TCR2 RNA binding, fluorescence polarization; active compounds read low; activity score (negative = inhibition of binding), % at 10 µM; 0.38% of 300,000 active; AID 1832;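 active = inhibition past about -25% in most replicates, and total fluorescence under double the plate's negative control median, limit read from the data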;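 note: 0% = DMSO and -100% = 5 µM competing unlabeled TCR2 RNA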
Target sequence (Q9XUB2 whole entry, looked up): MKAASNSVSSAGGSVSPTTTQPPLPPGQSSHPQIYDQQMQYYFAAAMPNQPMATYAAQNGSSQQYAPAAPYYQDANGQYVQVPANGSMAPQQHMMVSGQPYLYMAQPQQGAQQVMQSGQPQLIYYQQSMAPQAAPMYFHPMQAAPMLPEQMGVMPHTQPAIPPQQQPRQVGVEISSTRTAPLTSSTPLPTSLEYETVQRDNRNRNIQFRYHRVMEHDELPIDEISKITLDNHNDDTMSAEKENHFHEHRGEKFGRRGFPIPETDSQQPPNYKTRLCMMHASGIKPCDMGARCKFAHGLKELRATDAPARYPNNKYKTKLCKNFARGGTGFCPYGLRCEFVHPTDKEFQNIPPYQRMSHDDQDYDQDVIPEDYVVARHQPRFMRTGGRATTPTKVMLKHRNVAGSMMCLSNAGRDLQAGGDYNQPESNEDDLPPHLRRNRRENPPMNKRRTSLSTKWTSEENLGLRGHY
IMP-1 inhibitor: blocks Pseudomonas aeruginosa IMP-1 metallo-beta-lactamase. purified IMP-1, nitrocefin hydrolysis, epi-absorbance fluorescence. inhibition, % at 5.6 µM. 0.45% of 290,000 active;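 active = inhibition above the mean plus 3 SD of all compounds in the same screening run, cut at about 4.5% in these data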;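 note: 0% = IMP-1 with DMSO and 100% = DMSO wells lacking enzyme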
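assay system = purified recombinant IMP-1 metallo-beta-lactamase enzyme | schedule = 15 min preincubation plus 25 min reaction at 25 °C | signal = Epi-absorbance fluorescence, 480 nm excitation, 530 nm emission | read-out basis = percent inhibition from optical density relative to buffer-blank wells | controls = IMP-1 with DMSO as 0%, enzyme-free DMSO as 100%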
VIM-2 inhibitor: blocks Pseudomonas aeruginosa VIM-2 metallo-beta-lactamase; purified VIM-2, nitrocefin hydrolysis, epi-absorbance fluorescence; inhibition, % at 5.6 µM; 0.89% of 290,000 active; AID 1527;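 active = inhibition above the mean of all tested compounds plus 3 SD, cutoff set per screening run, cut at about 7.5% in these data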;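 note: red hydrolysis product quenches plate fluorescence so inhibitors raise well fluorescence; 0% = enzyme with DMSO and 100% = DMSO without enzyme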
Bcl-xL primary: inhibitors of human Bcl-xL. Q07817. AID 2129. inhibition, % at 10.9 µM. GST-Bcl-xL / FITC-Bim BH3 peptide fluorescence polarization. 0.7% of 320,000 active;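 active = inhibition above the mean of all tested compounds plus 3 SD, cutoff set per campaign, cut at about 30% in these data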;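 note: 0% = DMSO wells and 100% = unlabeled Bim-BH3 peptide competitor; inhibitors lower millipolarization by displacing the labeled peptide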
* hit, by the source's call; ? = inconclusive; . = no result given; + = active, no number. This is a sample that favours compounds with a hit; in the whole collection about 2.2% have one here.

SMILES	GLD-1 RNA inh	EBV gp42 inh	MEX-5 binding	IMP-1 inhibitor	VIM-2 inhibitor	Bcl-xL primary
Cc1ccc(NC(=S)N2CCN(CCN3C(=O)c4cccc5cccc(c45)C3=O)CC2)cc1	0.5	-11.6	-0.8	-6.8	8.1*	11.5
COc1ccc(CCNC(=O)c2ccc(Cl)c(S(=O)(=O)N3CCCC3)c2)cc1	4.1	.	.	.	.	-3.3
CCCOc1cc(N(CC)CC)ccc1/C=C(/C#N)c1nc2ccc(C)cc2[nH]1	-42.0	92.2*	-4.3	0.6	1.6	-48.5
Cc1cccc(/C=C2\Sc3ccc(C(=O)NCC4CCCO4)cc3N(C)C2=O)c1 (stereo not drawn)	2.5	.	1.4	-4.3	-1.0	4.0
CCCCC1=CC2=CC(=O)C(C)(OC(=O)C3CCCC3)C(=O)C2=CO1 (stereo not drawn)	36.2*	-0.1	-10.1	.	.	11.2
CC1(C)CC(C(N)=S)CCO1 (stereo not drawn)	-4.3	4.7	0.5	-1.2	-1.6	7.2
O=C1CCC/C(=N\NC(=O)c2ccc(COc3cccc4cccnc34)cc2)C1	49.3*	-2.4	-1.5	-3.8	-1.1	4.6
O=C(Nc1ccc(N2CCCC2=O)cc1)c1cccc(F)c1	8.6	-22.2	0.7	-1.1	0.4	1.0
O=C1ON=C(c2ccccc2)/C1=C/c1ccco1	1.7	-9.6	-6.2	1.1	0.6	-2.5
Oc1nc(Nc2ccc(F)cc2)sc1/C=C1\C=Nc2ccccc21	-30.7	-1.0	10.2	-4.0	-2.5	-8.8
Cc1ccc(C)c(S(=O)(=O)C(C#N)c2nc3ccccc3nc2N2CCOCC2)c1 (stereo not drawn)	11.7	-21.5	-2.9	-0.9	-5.5	12.6
COCc1cc(=O)n2[nH]c(SCc3ccccc3)nc2n1	-1.6	-17.2	-1.9	-0.3	-5.0	31.1*
CC(C)CN(C(=O)c1cc(=O)[nH]c2ccccc12)c1c(N)n(Cc2ccccc2)c(=O)[nH]c1=O	6.7	.	0.4	.	.	-2.9
COC(=O)CSc1nnc2cc(C)c3ccccc3n12	-1.5	-11.4	-1.3	1.5	10.0*	-1.1
COc1ccc(NC(=O)Nc2c(O)ccc3ccccc23)cc1	-2.6	.	-0.5	.	.	30.3*
COc1cc(-c2ccc3c(=O)c4ccccc4sc3c2)cc(OC)c1OC	10.8	.	.	.	.	.
COC(=O)C1=C(C)N=C2SC(C#N)=C(N)N2C1c1cccc(OC)c1 (stereo not drawn)	-0.2	-21.1	-28.1*	-1.6	-3.5	0.4
CN(CCCNC(=O)C1CCC(=O)N1Cc1ccccc1Cl)c1ccccc1 (stereo not drawn)	0.9	-10.1	-1.9	-0.5	-1.6	7.3
CCCCNC(=O)Cn1c(=O)c2c(ncn2CCC(C)C)n(Cc2ccccc2)c1=O	-4.7	.	1.8	-1.8	-4.1	6.8
O=C(OCCN1C(=O)c2cccc3c(N4CCOCC4)ccc(c23)C1=O)c1ccc(Cl)cc1	7.6	123.2*	?	-2.7	-0.1	20.4
CSCC(C)N1CCC(n2nccc2NC(=O)CCc2ccccc2)CC1 (stereo not drawn)	.	.	-19.2	0.0	-1.3	.
O=C(O)c1ccc(COc2ccc3c4c(c(=O)oc3c2)CCC4)o1	1.2	3.7	2.2	0.4	8.5*	-0.8
Cn1nc(-c2ccccc2)c(N2CCCCC2)cc1=O	-4.0	-12.7	2.7	0.3	-2.2	-1.4
CC1(OC(=O)c2cnc3ccccc3n2)C(=O)C=C2C=C(C3CC3)OC=C2C1=O (stereo not drawn)	113.8*	.	-53.0*	.	.	117.6*
CCc1ccc(-c2nc(CS(=O)CC(=O)NCc3cccnc3)c(C)o2)cc1 (stereo not drawn)	0.9	-17.3	-2.4	-1.6	-0.9	2.5
SMILES	GLD-1 RNA inh	EBV gp42 inh	MEX-5 binding	IMP-1 inhibitor	VIM-2 inhibitor	Bcl-xL primary
CCNc1ccccc1CP(=O)(c1ccccc1)c1ccccc1O (stereo not drawn)	+	.	-1.1	-0.8	1.4	+
O=C(COc1ccc2c3c(c(=O)oc2c1)CCC3)N1CCN(c2ccc(F)cc2)CC1	-11.1	.	-1.3	-2.5	9.1*	3.6
Cc1ccc(C(OC(=O)c2ccco2)C(=O)NC(C)(C)C)cc1 (stereo not drawn)	1.3	.	-0.6	-3.8	-4.2	0.8
O=C(CSc1ccccc1F)NNC(=O)c1cncc(Br)c1	5.1	.	.	.	.	.
CCOc1ccccc1-c1c2cc(O)c(=O)cc-2oc2cc(O)c(O)cc12	.	153.3*	.	6.8*	1.1	.
Cc1nc(S(=O)(=O)N(C)c2ccccc2)c(C#N)c(C)c1Cl	-0.3	-15.8	-0.3	0.0	0.5	31.2*
O=c1oc2cc(OCc3ccc([N+](=O)[O-])cc3)ccc2c2c1CCCC2	4.2	-12.5	1.2	-3.4	-0.9	4.8
Cc1cc2nnc(SCCCCN3C(=O)c4ccccc4C3=O)n2c2ccccc12	.	-17.6	.	-2.9	-3.6	.
COc1cccc2c1-c1c(O)cccc1C2=O	2.8	.	-8.9	-0.7	11.3*	43.2*
NC(=O)C1CCN(C(=O)COc2ccc3c4c(c(=O)oc3c2)CCCC4)CC1	3.9	.	-2.9	-0.5	11.2*	3.5
N#C/C(=C(/O)c1cc2ccccc2o1)c1nc2ccccc2s1	-4.3	-20.1	-32.6*	-1.2	-2.6	3.4
CCC(=O)c1ccc(OCC(=O)OCC(=O)NCC2CCCCC2)cc1	5.2	.	1.7	.	.	-0.6
COc1ccc(/C=C/C(=O)c2c(C)cc(C)[nH]c2=O)c2ccccc12	-7.0	.	-28.0*	-0.2	0.9	-2.7
Cc1ccc2c(c1)N(C(=O)CCC(=O)NC1CCN(Cc3ccccc3)CC1)CC(C)O2 (stereo not drawn)	0.9	.	1.0	2.6	-3.1	-0.3
O=C1CNC(=S)N1CCOc1ccccc1	-16.7	-10.2	-0.6	-1.0	-3.0	-3.4
CCn1c(SCC(=O)Nc2nc(C)cs2)nnc1-c1ccncc1	1.6	.	1.2	-0.3	-1.6	-2.3
COC(=O)C1=C(CSc2nc3c(cc2C#N)CN(C)CC3)OC(N)=C(C#N)C1c1ccccc1F (stereo not drawn)	48.4*	0.5	-5.0	0.5	2.2	85.7*
Cc1noc(C)c1S(=O)(=O)Nc1ccc2c(c1)C(=O)N([C@H](C)CO)C[C@H](C)[C@@H](CN(C)C(=O)Nc1ccc3c(c1)OCO3)O2	4.0	.	.	.	.	.
CCN(CC(=O)NCc1cccs1)C(=O)c1ccc(NS(=O)(=O)c2ccc(C(C)=O)cc2)cc1	4.3	.	0.8	.	.	-0.3
CCOC(=O)c1c[nH]c2c(C)ccc(Cl)c2c1=O	2.0	3.3	-0.5	-1.7	6.2	5.4
Cc1cc2oc(=O)cc(CN3CCCCC3)c2cc1C	0.5	.	-0.4	0.5	2.5	6.0
COc1ccc(NC(=O)/C=C/c2cccc(Br)c2)cn1	67.2*	.	-33.4*	-2.5	-0.9	90.6*
